# Laboratory results from ChEMBL document CHEMBL1127688, “Guaiacoxypropanolamine derivatives of capsaicin: a new family of beta-adrenoceptor blockers with intrinsic cardiotonic properties” (J Med Chem, 1994).
# Key:
# [1] = tested on: Rattus norvegicus; experiment: Minimum dose of iv injection that shows vagus reflex and a heart rate decrease of 50 beats/min in non-vagotomized rats; assay type: functional
# Method in brief: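 Non-vagotomized rats given increasing iv doses. The value is the lowest dose (mg/kg) that elicits a vagus reflex with a heart-rate fall of 50 beats/min. Compounds were scored ineffective if no such response occurred below 3 mg/kg. n = 8.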
# [2] = tested on: Rattus norvegicus; experiment: Change in blood pressure was tested by inducing ia injection at a dose 0.1 mg/kg in rat; assay type: functional; conditions: route intra-arterial
# [3] = tested on: Rattus norvegicus; experiment: Blood pressure of the urethane-anesthetized normotensive Wistar rat was tested 30 min after inducing the compound on dose of 1.0 mg/kg; assay type: functional
# Method in brief: (§1)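 Urethane-anesthetized normotensive Wistar rats given a single iv injection at 1.0 mg/kg. Blood pressure (mmHg) and heart rate (beats/min) recorded, and the change reported at 5, 10, 15, 30 and 60 min after dosing. Saline-injected controls. Mean ± SE, n = 8. Significance versus saline by analysis of variance.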
# [4] = tested on: Rattus norvegicus; experiment: Blood pressure of the urethane-anesthetized normotensive Wistar rat was tested 5 min after inducing the compound on dose of 1.0 mg/kg; assay type: functional; method in brief: as §1
# [5] = species on record: Cavia porcellus; experiment: Positive inotropic effect was evaluated on atrial muscles of the guinea pig; assay type: functional, Muscle tissue; conditions: for Kb: Cavia porcellus, Muscle tissue, read-out: pA2 (converted)
# [6] = tested on: Rattus norvegicus; experiment: Blood pressure of the urethane-anesthetized normotensive Wistar rat was tested 15 min after inducing the compound on dose of 1.0 mg/kg; assay type: functional; method in brief: as §1
# [7] = tested on: Rattus norvegicus; experiment: Heart rate of the urethane-anesthetized normotensive Wistar rat was tested 30 min after inducing the compound on dose of 1.0 mg/kg; assay type: functional; method in brief: as §1
# [8] = tested on: Rattus norvegicus; experiment: Heart rate of the urethane-anesthetized normotensive Wistar rat was tested 10 min after inducing the compound on dose of 1.0 mg/kg; assay type: functional; method in brief: as §1
# [9] = species on record: Cavia porcellus; experiment: Positive chronotropic effect was evaluated on atrial muscles of the guinea pig; assay type: functional, Muscle tissue; conditions: for Kb: Cavia porcellus, Muscle tissue, read-out: pA2 (converted)
# [10] = tested on: Rattus norvegicus; experiment: Blood pressure of the urethane-anesthetized normotensive Wistar rat was tested 10 min after inducing the compound on dose of 1.0 mg/kg; assay type: functional; method in brief: as §1
# [11] = tested on: Rattus norvegicus; experiment: Heart rate of the urethane-anesthetized normotensive Wistar rat was tested 5 min after inducing the compound on dose of 1.0 mg/kg; assay type: functional; method in brief: as §1
# [12] = tested on: Rattus norvegicus; experiment: Heart rate of the urethane-anesthetized normotensive Wistar rat was tested 15 min after inducing the compound on dose of 1.0 mg/kg; assay type: functional; method in brief: as §1
# [13] = tested on: Rattus norvegicus; experiment: Heart rate of the urethane-anesthetized normotensive Wistar rat was tested 60 min after inducing the compound on dose of 1.0 mg/kg; assay type: functional; method in brief: as §1
# [14] = tested on: Rattus norvegicus; experiment: Blood pressure of the urethane-anesthetized normotensive Wistar rat was tested 60 min after inducing the compound on dose of 1.0 mg/kg; assay type: functional; method in brief: as §1
# [15] = tested on: Rattus norvegicus; experiment: Change in blood pressure was tested by inducing ia injection at a dose 0.01 mg/kg in rat; assay type: functional; conditions: route intra-arterial
# Method in brief: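 Urethane-anaesthetised normotensive Wistar rats; single intra-arterial bolus via the superficial epigastric artery. Read-out is the depressor change in systemic blood pressure in mmHg. Data are means ± SE, n = 8, analysed by ANOVA.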
SMILES,BP [3] [mmHg],BP [4] [mmHg],Kb [5] [nM],BP [6] [mmHg],HR [7] [beats min-1],HR [8] [beats min-1],Kb [9] [nM],BP [10] [mmHg],HR [11] [beats min-1],HR [12] [beats min-1],HR [13] [beats min-1],BP [14] [mmHg],also measured
CCCCCCCCC(=O)NCc1ccc(OCCO)c(OC)c1,–,–,–,–,–,–,–,–,–,–,–,–,Dose [1]: 0.3 mg/kg; BP [2]: -44.2 mmHg
CCCCCCCCC(=O)NCc1ccc(OCC(O)CNCCCCC)c(OC)c1 (configuration not stated),3.67,-4.67,28.2,-0.88,-5.78,-23.33,64.6,-1.67,-25.11,-10.22,-6.56,2.44,–
CCCCCCCCC(=O)NCc1ccc(OCC(O)CNC(C)CC)c(OC)c1 (configuration not stated),-0.88,4.11,22.4,3.33,-25.11,-35.44,120,4.89,-38.56,-32.33,-9.56,1.22,–
CCCCCCCCC(=O)NCc1ccc(OCC(O)CNCCCCCC)c(OC)c1 (configuration not stated),-2.11,-2.22,66.1,-4.44,-12.67,-24.11,933,-2.89,-35.56,-14.89,-8,1.89,–
CCCCCCCCC(=O)NCc1ccc(OCCN(CC)CC)c(OC)c1,–,–,–,–,–,–,–,–,–,–,–,–,Dose [1]: 0.5 mg/kg; BP [2]: -15 mmHg
CCCCCCCCC(=O)NCc1ccc(OCC(O)CNC)c(OC)c1 (configuration not stated),1.89,-1.11,74.1,-0.56,14.56,-17.33,295,-0.22,-34.56,-12.22,4.78,0.78,–
CCCCCCCCC(=O)NCc1ccc(OCC(O)CNCCCC)c(OC)c1 (configuration not stated),0.11,-0.22,53.7,-1.22,-15.33,-33.78,58.9,-1.22,-40,-26.22,-3.67,3.33,–
CCCCCCCCC(=O)NCc1ccc(OCC(O)CNC(C)C)c(OC)c1 (configuration not stated),-6.67,-0.44,8.51,-2.89,-32.67,-40.78,17,-1.22,-50.22,-35.44,-20,-1.33,–
CCCCCCCCC(=O)NCc1ccc(OCCN(C)C)c(OC)c1,–,–,–,–,–,–,–,–,–,–,–,–,Dose [1]: 0.5 mg/kg; BP [2]: -21.6 mmHg
CCCCCCCCC(=O)NCc1ccc(OCC(O)CNC(C)(C)C)c(OC)c1 (configuration not stated),1.25,3.13,15.8,2.38,-24.88,-37.75,39.8,3.38,-45,-29.5,-18.5,4.63,–
CCCCCCCCC(=O)NCc1ccc(OCC(O)CNC2CC2)c(OC)c1 (configuration not stated),3.67,-0.11,–,3.89,-11.89,-38.89,–,3.11,-47.67,-23.67,-2.67,2.22,–
CCCCCCCCC(=O)NCc1ccc(OCC(O)CNCC)c(OC)c1 (configuration not stated),-2.44,7.44,53.7,1.11,-21.11,-32.22,117,2.56,-38.33,-28,2.56,1.88,–
CCCCCCCCC(=O)NCc1ccc(OCC(O)CNC2CCCCC2)c(OC)c1 (configuration not stated),1.33,-4.11,–,-3.67,-1.78,-28.44,–,-4.22,-32.33,-11.67,2.78,0.67,–
CCCCCCCCC(=O)NCc1ccc(OCC(O)CNCC(C)C)c(OC)c1 (configuration not stated),2,-2.75,26.9,1.63,4.13,-35.25,117,1.63,-39.88,-27.13,3.13,0.25,–
CCCCCCCCC(=O)NCc1ccc(OCC(O)CNCCC)c(OC)c1 (stereo in doubt; 6),–,–,25.1,–,–,–,93.3,–,–,–,–,–,BP ([3]; 1 mg/kg): -1.11 mmHg; BP ([4]; 1 mg/kg): -1.56 mmHg; BP ([6]; 1 mg/kg): -1.89 mmHg; HR ([7]; 1 mg/kg): -5 beats min-1; HR ([8]; 1 mg/kg): -28.22 beats min-1; BP ([10]; 1 mg/kg): -2.67 mmHg; HR ([11]; 1 mg/kg): -36.78 beats min-1; HR ([12]; 1 mg/kg): -19.89 beats min-1; HR ([13]; 1 mg/kg): -7.56 beats min-1; BP ([14]; 1 mg/kg): 4.78 mmHg
CCCCCCCCC(=O)NCc1ccc(OCC(O)CNCCC)c(OC)c1 (stereo in doubt; 8),–,–,–,–,–,–,–,–,–,–,–,–,BP ([3]; 1 mg/kg): -2.44 mmHg; BP ([4]; 1 mg/kg): -1.78 mmHg; pA2 [5]: 7.75; BP ([6]; 1 mg/kg): -3.11 mmHg; HR ([7]; 1 mg/kg): -14.11 beats min-1; HR ([8]; 1 mg/kg): -35.33 beats min-1; pA2 [9]: 6.79; BP ([10]; 1 mg/kg): -2.56 mmHg; HR ([11]; 1 mg/kg): -42.56 beats min-1; HR ([12]; 1 mg/kg): -32 beats min-1; HR ([13]; 1 mg/kg): -6.89 beats min-1; BP ([14]; 1 mg/kg): -0.56 mmHg
COc1cc(CNC(=O)CCCC/C=C/C(C)C)ccc1O [CAPSAICIN],–,–,–,–,–,–,–,–,–,–,–,–,Dose [1]: 0.001 mg/kg; BP [15]: -49.5 mmHg
CCCCCCCCC(=O)NCc1ccc(O)c(OC)c1 [NONIVAMIDE],–,–,–,–,–,–,–,–,–,–,–,–,Dose [1]: 0.005 mg/kg; BP [15]: -28.3 mmHg
CC(C)NCC(O)COc1cccc2ccccc12 (configuration not stated) [PROPRANOLOL],-4.67,-2.83,–,-6.5,-62.57,-63.85,–,-6.33,-57.28,-65.28,-52.14,2.17,–
